Drawing on ChEMBL document CHEMBL1157540, “2-Arylthiomorpholine derivatives as potent and selective monoamine oxidase B inhibitors” (Bioorg Med Chem, 2010), this text covers Ki and Ratio Ki for 13 molecules.

SMILES strings stand for the structures.

Assay [1] concerns the target T1, Amine oxidase [flavin-containing] B (Homo sapiens, UniProt P27338).
T1 sequence (P27338 whole entry): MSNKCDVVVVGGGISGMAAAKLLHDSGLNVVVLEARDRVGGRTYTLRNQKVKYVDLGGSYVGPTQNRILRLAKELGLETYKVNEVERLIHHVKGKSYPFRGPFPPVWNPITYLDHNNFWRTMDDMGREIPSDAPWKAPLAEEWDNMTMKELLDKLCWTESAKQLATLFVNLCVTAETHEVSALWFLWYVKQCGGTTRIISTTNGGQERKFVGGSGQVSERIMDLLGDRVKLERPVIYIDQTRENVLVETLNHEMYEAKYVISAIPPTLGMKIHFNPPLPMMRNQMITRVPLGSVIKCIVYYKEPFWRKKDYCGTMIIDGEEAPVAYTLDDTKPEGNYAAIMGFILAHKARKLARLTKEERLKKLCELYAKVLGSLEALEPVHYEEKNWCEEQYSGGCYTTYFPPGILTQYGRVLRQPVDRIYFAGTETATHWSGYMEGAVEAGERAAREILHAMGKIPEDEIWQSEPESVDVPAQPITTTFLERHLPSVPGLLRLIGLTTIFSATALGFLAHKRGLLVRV
The assay is described as follows: Inhibition of human recombinant MAOB by spectrophotometrically. In short, it runs like this: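 Purified human recombinant MAO-B; benzylamine substrate in 50 mM Hepes pH 7.5 with 0.5% (w/v) reduced Triton X-100 at 25 °C. Benzaldehyde formation monitored at 250 nm. Ki from full kinetic determinations (initial velocities at varied inhibitor levels; Lineweaver–Burk analysis).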

Assay [2] has as its target T2, Amine oxidase [flavin-containing] A (Homo sapiens, UniProt P21397).
T2 sequence (P21397 whole entry): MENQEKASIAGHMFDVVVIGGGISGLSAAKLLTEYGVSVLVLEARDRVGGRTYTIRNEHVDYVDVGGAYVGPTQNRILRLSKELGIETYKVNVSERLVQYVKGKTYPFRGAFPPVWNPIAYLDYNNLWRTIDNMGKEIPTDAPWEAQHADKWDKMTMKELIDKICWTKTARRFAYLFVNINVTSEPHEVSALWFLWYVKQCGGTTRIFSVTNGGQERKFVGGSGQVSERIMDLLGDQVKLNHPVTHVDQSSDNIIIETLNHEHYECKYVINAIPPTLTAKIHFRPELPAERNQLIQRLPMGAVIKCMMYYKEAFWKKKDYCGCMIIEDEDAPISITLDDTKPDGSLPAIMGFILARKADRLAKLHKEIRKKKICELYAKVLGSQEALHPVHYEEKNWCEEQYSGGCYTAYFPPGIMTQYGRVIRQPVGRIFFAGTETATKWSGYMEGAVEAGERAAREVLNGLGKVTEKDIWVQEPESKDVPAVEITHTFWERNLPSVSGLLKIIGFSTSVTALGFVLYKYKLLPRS
The experiment in a line: Inhibition of human recombinant MAOA by spectrophotometrically. A digest of the protocol: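 Purified human recombinant MAO-A; initial oxidation rates read spectrophotometrically at 30 °C in 50 mM potassium phosphate pH 7.4 with 0.05% Triton X-100. Kynuramine 0.1–0.9 mM at six inhibitor concentrations spanning 10-fold; product followed at 314 nm. Ki taken directly from full kinetic analysis; errors from a single kinetic analysis.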

In assay [3] the target is T3, Amine oxidase [flavin-containing] A (Rattus norvegicus, UniProt P21396).
T3 sequence (P21396 whole entry): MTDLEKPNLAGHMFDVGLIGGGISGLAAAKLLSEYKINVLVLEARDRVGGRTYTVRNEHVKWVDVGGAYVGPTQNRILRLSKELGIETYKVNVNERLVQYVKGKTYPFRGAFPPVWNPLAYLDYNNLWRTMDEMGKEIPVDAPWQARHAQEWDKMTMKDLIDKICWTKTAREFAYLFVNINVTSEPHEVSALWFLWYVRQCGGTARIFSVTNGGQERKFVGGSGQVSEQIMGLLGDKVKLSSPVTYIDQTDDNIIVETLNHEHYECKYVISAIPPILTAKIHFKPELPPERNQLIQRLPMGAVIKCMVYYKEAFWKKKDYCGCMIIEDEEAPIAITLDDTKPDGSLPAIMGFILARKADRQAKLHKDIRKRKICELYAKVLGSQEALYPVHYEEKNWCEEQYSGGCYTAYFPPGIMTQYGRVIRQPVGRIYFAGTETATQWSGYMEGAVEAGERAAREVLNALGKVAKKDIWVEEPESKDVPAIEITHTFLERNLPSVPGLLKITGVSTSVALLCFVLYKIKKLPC
The assay is described as follows: Inhibition of MAOA in rat brain mitochondrial suspension. It counts as tissue-based. In short, it runs like this: (§1)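 Rat brain mitochondria; MAO-A substrate 5-HT, MAO-B substrate DMAPEA; metabolites measured by HPLC with electrochemical detection. Percent inhibition relative to enzyme treated alike without inhibitor; IC50 from inhibition vs –log concentration (mean ± SD, at least two independent experiments, each in triplicate). Ki by Cheng–Prusoff with Km 100 μM (5-HT, MAO-A) and 5 μM (DMAPEA, MAO-B).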

Assay [4] addresses T4, Amine oxidase [flavin-containing] B (Rattus norvegicus, UniProt P19643).
T4 sequence (P19643 whole entry): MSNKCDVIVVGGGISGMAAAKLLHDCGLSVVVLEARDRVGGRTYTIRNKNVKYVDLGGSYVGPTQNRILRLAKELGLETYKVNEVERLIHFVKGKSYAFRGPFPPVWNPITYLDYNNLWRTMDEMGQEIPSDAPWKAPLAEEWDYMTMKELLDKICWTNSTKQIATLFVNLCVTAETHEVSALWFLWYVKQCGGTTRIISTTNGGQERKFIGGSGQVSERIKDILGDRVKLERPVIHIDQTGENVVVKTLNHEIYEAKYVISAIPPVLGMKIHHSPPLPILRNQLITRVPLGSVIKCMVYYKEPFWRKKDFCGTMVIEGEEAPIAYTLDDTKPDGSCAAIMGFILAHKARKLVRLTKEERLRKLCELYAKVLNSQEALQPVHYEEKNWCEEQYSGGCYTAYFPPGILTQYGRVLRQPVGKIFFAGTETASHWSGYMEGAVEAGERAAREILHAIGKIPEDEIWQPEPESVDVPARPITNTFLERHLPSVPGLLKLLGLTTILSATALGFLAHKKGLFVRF
The experiment in a line: Inhibition of MAOB in rat brain mitochondrial suspension. It counts as tissue-based. A digest of the protocol: as §1

For assay [5], the species on record is Rattus norvegicus. The experiment in a line: Selectivity ratio of Ki for rat MAOA to Ki for rat MAOB. In short, it runs like this:
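Ki(rMAO-A)/Ki(rMAO-B), each from rat brain mitochondrial IC50 by Cheng–Prusoff (5-HT for MAO-A, Km 100 μM; DMAPEA for MAO-B, Km 5 μM; HPLC-electrochemical detection).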

The species named for assay [6] is Homo sapiens. The experiment in a line: Selectivity ratio of Ki for human MAOA to Ki for human MAOB.

What is called Ki is a measure of affinity in units of concentration, obtained from inhibition or displacement. As for `O=C1CSC(c2ccccc2)CN1` (racemic), the Ki was > 100 µM in assay [1], > 100 µM in assay [2], 9.19 µM in assay [3] and 9.58 µM in assay [4]. In addition, in assay [5], the Ratio Ki turned out to be 1.
For the molecule `CCCOc1ccc(C2CNC(=O)CS2)cc1` (racemic), the Ki in assay [1] came out at 2.4 µM; in assay [2] it was 40 µM; in assay [3] it was 8.68 µM; in assay [4], 1.49 µM. Further, the Ratio Ki in assay [5] came to 6; in assay [6], 16.7.
Consider `CCOc1ccc(C2CNCCS2)cc1` (racemic), for which the Ki is 2.1 µM in assay [1], 9.6 µM in assay [2], 2.17 µM in assay [3] and 2.17 µM in assay [4]. Moreover, the results for the Ratio Ki in assay [5] and in assay [6] were 1 and 5, respectively.
As to `CCCCOc1ccc(C2CNCCS2)cc1` (racemic), the Ki in assay [1] worked out at 0.068 µM; in assay [2], 2.5 µM; in assay [3], 14.1 µM; in assay [4] it was 0.27 µM. In addition, the Ratio Ki in assay [5] was 52; in assay [6], 37.
`c1ccc(COc2ccc(C3CNCCS3)cc2)cc1` (racemic): the Ki in assay [1] was 0.038 µM; in assay [2] it was > 100 µM; in assay [3], 19 µM; in assay [4] it was 0.13 µM. Also, the Ratio Ki in assay [5] was 146; in assay [6], > 2600.
On to `COc1ccc(C2CNC(=O)CS2)cc1` (racemic), for which the Ki is > 100 µM in assay [1], > 100 µM in assay [2], 9.28 µM in assay [3] and 13.6 µM in assay [4]. The Ratio Ki in assay [5] worked out at 0.68.
Turning to `CCOc1ccc(C2CNC(=O)CS2)cc1` (racemic), the Ki in assay [1] was determined as 16.9 µM; in assay [2], 60 µM; in assay [3], 12.3 µM; in assay [4] it was 3.4 µM. Moreover, the values for the Ratio Ki in assay [5] and in assay [6] were 3.6 and 3.5, respectively.
On to `CCCCOc1ccc(C2CNC(=O)CS2)cc1` (racemic), for which the Ki worked out at 0.46 µM in assay [1], 10 µM in assay [2], 50.9 µM in assay [3] and 0.16 µM in assay [4]. For the same molecule, the values for the Ratio Ki in assay [5] and in assay [6] were 318 and 22, respectively.
Regarding `O=C1CSC(c2ccc(OCc3ccccc3)cc2)CN1` (racemic), the Ki in assay [1] is 0.048 µM; in assay [2], > 100 µM; in assay [3] it was 27.5 µM; in assay [4] it was 0.074 µM. The Ratio Ki in assay [5] was 373; in assay [6], > 2000.
As to `COc1ccc(C2CNCCS2)cc1` (racemic), the Ki in assay [1] was > 100 µM; in assay [2], 16.2 µM; in assay [3], 6.39 µM; in assay [4], 3.85 µM. In addition, the Ratio Ki in assay [5] stood at 1.7.
`CCCOc1ccc(C2CNCCS2)cc1` (racemic): the Ki in assay [1] turned out to be 0.13 µM; in assay [2], 6.62 µM; in assay [3], 3.69 µM; in assay [4] it was 0.98 µM. Moreover, the Ratio Ki in assay [5] stood at 4; in assay [6] it was 51.
`c1ccc(C2CNCCS2)cc1` (racemic): the Ki in assay [1] is > 100 µM; in assay [2] it was > 100 µM; in assay [3] it was 10.6 µM; in assay [4], 2.23 µM. In assay [5], the Ratio Ki is 5.
For the molecule `C[C@H](N)Cc1ccccc1` [DEXTROAMPHETAMINE], the Ki in assay [1] was 280 µM; in assay [2], 14.4 µM; in assay [3], 12.2 µM; in assay [4], > 100 µM. Besides, the Ratio Ki is > 0.12 in assay [5] and 0.05 in assay [6].
